The record followed here is ChEMBL document CHEMBL4229344 (Eur J Med Chem, 2018).

The target of assay [1] is Cytoplasmic tyrosine-protein kinase BMX (Homo sapiens) (UniProt P51813). The experiment in a line: Binding affinity to wild-type human full length BMX (M1 to H675 residues) expressed in bacterial expression system assessed as residual binding level at 1 uM by Kinomescan method relative to control. The essentials:
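Single-concentration (1 μM) competition-binding screen run by KINOMEscan against a panel of 468 purified kinases and mutants. The read-out is the relative binding activity of the test compound to each kinase.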

Assay [2] concerns the target Serine/threonine-protein kinase BRSK1 (Homo sapiens) (UniProt Q8TDC3). The experiment in a line: Binding affinity to wild-type human partial length BRSK1 (M1 to E754 residues) expressed in bacterial expression system assessed as residual binding level at 1 uM by Kinomescan method relative to control.
Assay [3] deals with Cyclin-dependent kinase 11A (Homo sapiens) (UniProt Q9UQ88). Description: Binding affinity to wild-type human partial length CDC2L2 (D391 to K730 residues) expressed in bacterial expression system assessed as residual binding level at 1 uM by Kinomescan method relative to control.
Cyclin-dependent kinase 11A (Homo sapiens), sequence (Q9UQ88 whole entry, the tested form may be a part): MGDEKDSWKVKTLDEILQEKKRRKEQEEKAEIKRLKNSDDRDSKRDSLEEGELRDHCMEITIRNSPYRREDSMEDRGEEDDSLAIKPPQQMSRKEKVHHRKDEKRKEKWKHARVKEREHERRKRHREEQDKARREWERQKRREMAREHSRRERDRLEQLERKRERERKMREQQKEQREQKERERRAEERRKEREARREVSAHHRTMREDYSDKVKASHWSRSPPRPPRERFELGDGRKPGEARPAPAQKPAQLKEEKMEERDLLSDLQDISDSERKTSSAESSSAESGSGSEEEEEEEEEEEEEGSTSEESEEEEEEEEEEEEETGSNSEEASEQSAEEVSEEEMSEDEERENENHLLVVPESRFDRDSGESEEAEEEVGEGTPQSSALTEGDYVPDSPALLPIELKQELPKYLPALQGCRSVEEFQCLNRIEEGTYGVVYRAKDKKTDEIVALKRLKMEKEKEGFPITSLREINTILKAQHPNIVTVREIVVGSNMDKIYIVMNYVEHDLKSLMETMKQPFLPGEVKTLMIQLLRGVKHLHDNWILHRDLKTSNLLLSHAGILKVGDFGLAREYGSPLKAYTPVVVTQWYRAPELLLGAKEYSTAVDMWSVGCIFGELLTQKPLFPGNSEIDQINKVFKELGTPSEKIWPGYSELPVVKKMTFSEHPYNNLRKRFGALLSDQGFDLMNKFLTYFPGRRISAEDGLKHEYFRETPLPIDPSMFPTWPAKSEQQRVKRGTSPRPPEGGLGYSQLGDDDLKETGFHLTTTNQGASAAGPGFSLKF
Assay [4] has as its target Focal adhesion kinase 1 (Homo sapiens) (UniProt Q05397). Description: Binding affinity to wild-type human partial length FAK (D402 to R696 residues) expressed in bacterial expression system assessed as residual binding level at 1 uM by Kinomescan method relative to control.
In assay [5] the target is Fibroblast growth factor receptor 3 (Homo sapiens) (UniProt P22607). Description: Binding affinity to wild-type human partial length FGFR3 (R442 to S771 residues) expressed in bacterial expression system assessed as residual binding level at 1 uM by Kinomescan method relative to control.
Assay [6] has as its target Hormonally up-regulated neu tumor-associated kinase (Homo sapiens) (UniProt P57058). The experiment in a line: Binding affinity to wild-type human partial length HUNK (A31 to K354 residues) expressed in bacterial expression system assessed as residual binding level at 1 uM by Kinomescan method relative to control.
For assay [7], the target named is Tyrosine-protein kinase JAK2 (Homo sapiens) (UniProt O60674). Description: Binding affinity to wild-type human partial length JAK2 JH1 catalytic domain (A829 to G1132 residues) expressed in mammalian expression system assessed as residual binding level at 1 uM by Kinomescan method relative to control.
For assay [8], the target named is Serine/threonine-protein kinase LATS2 (Homo sapiens) (UniProt Q9NRM7). The experiment in a line: Binding affinity to wild-type human partial length LATS2 (Q641 to V1088 residues) expressed in mammalian expression system assessed as residual binding level at 1 uM by Kinomescan method relative to control.
The target in assay [9] is Tyrosine-protein kinase Lck (Homo sapiens) (UniProt P06239). Description: Binding affinity to wild-type human partial length LCK (R207 to P509 residues) expressed in bacterial expression system assessed as residual binding level at 1 uM by Kinomescan method relative to control.
Tyrosine-protein kinase Lck (Homo sapiens), sequence (P06239 2-509 limits assumed): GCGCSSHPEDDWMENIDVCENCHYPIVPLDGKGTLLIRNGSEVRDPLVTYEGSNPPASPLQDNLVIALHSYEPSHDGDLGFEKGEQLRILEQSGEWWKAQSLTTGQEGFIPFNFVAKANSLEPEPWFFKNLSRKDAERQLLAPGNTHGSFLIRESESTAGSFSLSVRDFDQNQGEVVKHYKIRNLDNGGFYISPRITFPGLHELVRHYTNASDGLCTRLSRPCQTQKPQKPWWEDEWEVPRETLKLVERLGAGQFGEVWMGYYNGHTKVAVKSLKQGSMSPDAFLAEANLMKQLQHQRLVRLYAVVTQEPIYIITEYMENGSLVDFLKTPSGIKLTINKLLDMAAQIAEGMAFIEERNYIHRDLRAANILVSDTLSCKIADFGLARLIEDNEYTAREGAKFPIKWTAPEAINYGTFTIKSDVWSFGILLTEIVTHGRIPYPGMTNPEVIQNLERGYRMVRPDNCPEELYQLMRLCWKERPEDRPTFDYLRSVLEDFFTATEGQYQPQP
Assay [10] has as its target Misshapen-like kinase 1 (Homo sapiens) (UniProt Q8N4C8). The experiment in a line: Binding affinity to wild-type human partial length MINK (M1 to K312 residues) expressed in mammalian expression system assessed as residual binding level at 1 uM by Kinomescan method relative to control. The essentials:
(§1)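 Kinome-wide competition binding screen against a panel of 468 purified kinases/mutants, with the test compound at a single concentration of 1 μM. Read-out is the relative binding activity of each kinase in the presence of compound.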

For assay [11], the target named is MAP kinase-interacting serine/threonine-protein kinase 1 (Homo sapiens) (UniProt Q9BUB5). The experiment in a line: Binding affinity to wild-type human full length MKNK1 (M1 to L424 residues) expressed in mammalian expression system assessed as residual binding level at 1 uM by Kinomescan method relative to control. The essentials: (§2)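 Single-concentration KINOMEscan (DiscoverX) binding screen at 1 μM against a panel of 468 purified kinases and mutants. The read-out is binding relative to control.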

The target in assay [12] is Serine/threonine-protein kinase MRCK alpha (Homo sapiens) (UniProt Q5VT25). The experiment in a line: Binding affinity to wild-type human partial length MRCKA (L57 to V418 residues) expressed in bacterial expression system assessed as residual binding level at 1 uM by Kinomescan method relative to control. The essentials: as §1
Assay [13] addresses Myosin light chain kinase 2, skeletal/cardiac muscle (Homo sapiens) (UniProt Q9H1R3). Description: Binding affinity to wild-type human partial length MYLK2 (D258 to K570 residues) expressed in bacterial expression system assessed as residual binding level at 1 uM by Kinomescan method relative to control.
Assay [14] has as its system Phosphatidylinositol 4,5-bisphosphate 3-kinase catalytic subunit alpha isoform (Homo sapiens), P42336 [E545A]. The experiment in a line: Binding affinity to human partial length PIK3CA E545A mutant (R108 to N1068 residues) expressed in mammalian expression system assessed as residual binding level at 1 uM by Kinomescan method relative to control. The method in brief: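 Kinome-wide single-concentration binding screen (KINOMEscan) at 1 μM against a panel of 468 purified kinases and mutants. Read-out is relative binding of each kinase compared with control. Selectivity across the panel was summarised as an S(10) score.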

Assay [15] deals with Phosphatidylinositol 5-phosphate 4-kinase type-2 gamma (Homo sapiens) (UniProt Q8TBX8). The experiment in a line: Binding affinity to wild-type human partial length PIP5K2C (M1 to A421 residues) expressed in mammalian expression system assessed as residual binding level at 1 uM by Kinomescan method relative to control. The method in brief: (§3)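 KINOMEscan competition binding against a panel of 468 purified kinases/mutants, compound tested at 1 μM; readout is relative binding activity versus control.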
Phosphatidylinositol 5-phosphate 4-kinase type-2 gamma (Homo sapiens), sequence (Q8TBX8 whole entry, the tested form may be a part): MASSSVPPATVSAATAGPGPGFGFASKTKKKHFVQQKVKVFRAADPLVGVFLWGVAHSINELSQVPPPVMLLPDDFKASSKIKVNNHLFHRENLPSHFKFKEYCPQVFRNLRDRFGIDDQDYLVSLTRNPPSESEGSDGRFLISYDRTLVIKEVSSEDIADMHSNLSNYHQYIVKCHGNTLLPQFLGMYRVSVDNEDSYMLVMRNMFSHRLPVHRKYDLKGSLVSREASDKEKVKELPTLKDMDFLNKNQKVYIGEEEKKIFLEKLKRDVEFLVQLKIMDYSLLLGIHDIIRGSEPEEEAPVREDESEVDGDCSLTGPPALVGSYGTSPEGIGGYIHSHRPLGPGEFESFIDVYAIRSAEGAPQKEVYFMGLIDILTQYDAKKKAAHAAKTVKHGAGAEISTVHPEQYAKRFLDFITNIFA

Assay [16] deals with Protein kinase C iota type (Homo sapiens) (UniProt P41743). The experiment in a line: Binding affinity to wild-type human partial length PRKCI (H215 to V587 residues) expressed in mammalian expression system assessed as residual binding level at 1 uM by Kinomescan method relative to control.
The target of assay [17] is Serine/threonine-protein kinase SBK1 (Homo sapiens) (UniProt Q52WX2). The experiment in a line: Binding affinity to wild-type human partial length SBK1 (P23 to P348 residues) expressed in mammalian expression system assessed as residual binding level at 1 uM by Kinomescan method relative to control.
For assay [18], the target named is Serine/threonine-protein kinase 16 (Homo sapiens) (UniProt O75716). The experiment in a line: Binding affinity to wild-type human partial length STK16 (G11 to I305 residues) expressed in bacterial expression system assessed as residual binding level at 1 uM by Kinomescan method relative to control.
In assay [19] the target is Serine/threonine-protein kinase 33 (Homo sapiens) (UniProt Q9BYT3). The experiment in a line: Binding affinity to wild-type human full length STK33 (M1 to L514 residues) expressed in bacterial expression system assessed as residual binding level at 1 uM by Kinomescan method relative to control. The method in brief:
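KINOMEscan competition binding against 468 purified kinases/mutants, test compound at 1 µM; residual binding relative to control.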

Assay [20] deals with Mitogen-activated protein kinase kinase kinase 7 (Homo sapiens) (UniProt O43318). The experiment in a line: Binding affinity to wild-type human partial length TAK1 (M1 to Q303 residues) expressed in mammalian expression system assessed as residual binding level at 1 uM by Kinomescan method relative to control. The method in brief:
as §3

The target in assay [21] is Dual specificity testis-specific protein kinase 1 (Homo sapiens) (UniProt Q15569). The experiment in a line: Binding affinity to wild-type human full length TESK1 (R37 to S626 residues) expressed in bacterial expression system assessed as residual binding level at 1 uM by Kinomescan method relative to control. The method in brief:
as §2

SMILES strings stand for the structures.

Hormonally up-regulated neu tumor-associated kinase (Homo sapiens), sequence (P57058 whole entry, the tested form may be a part): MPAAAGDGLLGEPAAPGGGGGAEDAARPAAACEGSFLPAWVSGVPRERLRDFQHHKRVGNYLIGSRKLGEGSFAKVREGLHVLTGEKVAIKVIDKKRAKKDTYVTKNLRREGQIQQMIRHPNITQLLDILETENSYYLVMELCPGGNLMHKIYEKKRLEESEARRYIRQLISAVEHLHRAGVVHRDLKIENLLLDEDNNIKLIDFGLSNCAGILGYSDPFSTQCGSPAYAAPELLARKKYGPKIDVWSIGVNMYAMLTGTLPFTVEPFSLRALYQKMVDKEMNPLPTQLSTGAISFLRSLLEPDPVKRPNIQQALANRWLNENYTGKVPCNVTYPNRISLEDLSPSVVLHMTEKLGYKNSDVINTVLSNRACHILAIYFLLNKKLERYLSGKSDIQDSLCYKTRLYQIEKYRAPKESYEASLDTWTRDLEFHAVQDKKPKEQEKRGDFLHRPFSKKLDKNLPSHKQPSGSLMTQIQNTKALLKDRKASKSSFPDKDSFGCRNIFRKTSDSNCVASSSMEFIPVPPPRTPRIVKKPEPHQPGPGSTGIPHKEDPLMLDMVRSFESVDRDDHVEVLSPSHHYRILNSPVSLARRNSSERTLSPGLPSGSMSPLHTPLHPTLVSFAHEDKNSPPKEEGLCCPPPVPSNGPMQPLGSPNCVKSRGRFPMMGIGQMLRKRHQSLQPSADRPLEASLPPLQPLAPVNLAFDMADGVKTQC
Mitogen-activated protein kinase kinase kinase 7 (Homo sapiens), sequence (O43318 whole entry, the tested form may be a part): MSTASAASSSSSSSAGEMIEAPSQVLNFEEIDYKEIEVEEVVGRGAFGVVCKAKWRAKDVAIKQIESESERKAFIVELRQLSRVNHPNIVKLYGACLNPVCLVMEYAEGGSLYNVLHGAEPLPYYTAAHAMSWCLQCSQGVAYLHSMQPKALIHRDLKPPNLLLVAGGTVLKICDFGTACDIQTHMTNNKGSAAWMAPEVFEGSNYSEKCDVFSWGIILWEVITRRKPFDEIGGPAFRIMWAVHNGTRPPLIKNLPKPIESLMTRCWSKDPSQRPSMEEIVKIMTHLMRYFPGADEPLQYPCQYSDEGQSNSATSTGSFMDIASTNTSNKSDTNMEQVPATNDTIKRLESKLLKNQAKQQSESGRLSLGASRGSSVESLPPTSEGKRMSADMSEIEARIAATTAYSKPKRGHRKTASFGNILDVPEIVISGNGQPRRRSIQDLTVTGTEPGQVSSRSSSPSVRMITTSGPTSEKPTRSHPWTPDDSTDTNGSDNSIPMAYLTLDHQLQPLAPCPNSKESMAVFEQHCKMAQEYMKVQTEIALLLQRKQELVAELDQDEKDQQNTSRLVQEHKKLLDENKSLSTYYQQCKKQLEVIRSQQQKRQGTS
Focal adhesion kinase 1 (Homo sapiens), sequence (Q05397 2-1052 limits assumed): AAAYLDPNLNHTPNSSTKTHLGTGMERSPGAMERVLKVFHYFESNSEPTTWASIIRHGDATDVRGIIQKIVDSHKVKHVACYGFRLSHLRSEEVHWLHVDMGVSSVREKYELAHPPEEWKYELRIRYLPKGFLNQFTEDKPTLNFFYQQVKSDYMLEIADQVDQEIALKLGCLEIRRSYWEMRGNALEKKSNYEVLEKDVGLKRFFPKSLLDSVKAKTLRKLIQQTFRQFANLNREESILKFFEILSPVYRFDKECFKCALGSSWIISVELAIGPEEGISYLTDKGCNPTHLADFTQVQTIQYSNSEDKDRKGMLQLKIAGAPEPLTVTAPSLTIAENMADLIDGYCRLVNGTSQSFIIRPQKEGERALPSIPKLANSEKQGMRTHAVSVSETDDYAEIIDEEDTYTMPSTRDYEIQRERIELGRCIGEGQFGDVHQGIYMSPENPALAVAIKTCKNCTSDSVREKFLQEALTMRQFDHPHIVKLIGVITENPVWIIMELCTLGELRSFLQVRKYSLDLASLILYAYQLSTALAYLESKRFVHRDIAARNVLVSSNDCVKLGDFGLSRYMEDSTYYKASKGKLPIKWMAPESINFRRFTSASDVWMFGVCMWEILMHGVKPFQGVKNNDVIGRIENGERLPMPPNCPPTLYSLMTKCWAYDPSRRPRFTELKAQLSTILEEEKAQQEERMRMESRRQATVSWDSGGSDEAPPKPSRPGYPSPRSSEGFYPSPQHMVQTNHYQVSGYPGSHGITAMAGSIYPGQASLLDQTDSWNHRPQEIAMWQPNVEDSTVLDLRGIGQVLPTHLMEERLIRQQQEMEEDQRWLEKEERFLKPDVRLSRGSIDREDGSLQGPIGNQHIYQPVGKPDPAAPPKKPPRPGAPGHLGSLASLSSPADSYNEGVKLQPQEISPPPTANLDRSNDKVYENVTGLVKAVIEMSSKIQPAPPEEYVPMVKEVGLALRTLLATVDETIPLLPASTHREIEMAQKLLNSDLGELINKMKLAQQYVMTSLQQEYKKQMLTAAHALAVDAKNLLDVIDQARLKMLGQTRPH
Cytoplasmic tyrosine-protein kinase BMX (Homo sapiens), sequence (P51813 whole entry, the tested form may be a part): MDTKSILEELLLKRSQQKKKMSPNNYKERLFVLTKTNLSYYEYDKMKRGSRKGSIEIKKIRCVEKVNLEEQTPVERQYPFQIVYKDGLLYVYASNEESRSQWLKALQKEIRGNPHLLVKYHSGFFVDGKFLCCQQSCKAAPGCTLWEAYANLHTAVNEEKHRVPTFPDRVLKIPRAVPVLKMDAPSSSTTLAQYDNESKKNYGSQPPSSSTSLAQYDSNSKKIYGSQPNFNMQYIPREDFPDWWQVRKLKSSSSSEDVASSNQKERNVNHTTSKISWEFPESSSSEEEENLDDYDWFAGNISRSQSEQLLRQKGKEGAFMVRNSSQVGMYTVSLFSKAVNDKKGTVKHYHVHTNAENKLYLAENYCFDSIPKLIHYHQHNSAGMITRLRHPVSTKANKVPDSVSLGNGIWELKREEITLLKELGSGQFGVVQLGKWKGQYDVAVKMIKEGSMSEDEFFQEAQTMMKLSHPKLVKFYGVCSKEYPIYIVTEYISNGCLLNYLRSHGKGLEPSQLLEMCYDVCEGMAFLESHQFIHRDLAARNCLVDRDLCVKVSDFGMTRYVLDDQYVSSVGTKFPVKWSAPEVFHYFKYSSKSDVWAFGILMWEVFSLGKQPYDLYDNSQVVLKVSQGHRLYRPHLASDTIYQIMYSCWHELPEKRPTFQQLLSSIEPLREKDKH

For the compound `Cc1ccc(NC(=O)c2ccc(CN(CCN(C)C)C(=O)c3cccnc3)cc2)cc1Nc1nccc(-c2cccnc2)n1`, the Activity in assay [1] turned out to be 100%; in assay [2], 93%; in assay [3] it was 96%; in assay [4], 90%; in assay [5], 100%; in [6], 90%. Also, the Activity came to 95% in assay [7]; 100% in assay [8]; 100% in assay [9]; 75% in [10]; 100% in assay [11]; 80% in [12]. In addition, the Activity came to 100% in assay [13]; 63% in assay [14]; 37% in assay [15]; 100% in assay [16]; 100% in [17]; 88% in assay [18]. Further, the Activity in [19] amounted to 89%; in assay [20], 92%; in assay [21], 100%.
